Sampled rows, rich in hits. Any-hit rate of the full collection: about 5.1%.
STAT1 act: STAT1 signaling activators, primary screen, cell-based, HTS, luciferase reporter; activation (% of control), % at 5.5 µM; hit rate 2.6% among 200,000; AID 932, 2007; NIH 3T3 STAT1-luciferase reporter, IFN-gamma, luminescence; 100% = IFN-gamma alone, no compound;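 active = activation above the screen-wide mean activation plus 3 SD, cut at about 130% in these data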
APP 5'UTR act: activators of APP 5'UTR luciferase reporter, primary screen, SH-SY5Y cells. activation, % at 2 µM. hit rate 1% among 190,000. AID 1276, 2008. SH-SY5Y APP 5'UTR luciferase reporter, luminescence; zero percent = DMSO vehicle wells;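 active = activation above a set limit, based on mean plus 3 SD of controls, cut at about 140% in these data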
NF-kB neuron act: activators of NF-kB expression in neurons, primary screen, cell-based, HTS | human neuronal cells, NF-kB reporter expression; hits give high values | fold change at 12.5 µM | hit rate 1.6% among 190,000; in the data active = fold change above about 3.3
STAT3 inh: IL-6 driven STAT3 reporter inhibitors, primary screen, U3A cells, luciferase, luminescence, MLSCN library | IL-6 STAT3-luciferase reporter; host cell line lacks STAT1 | inhibition, % at 5.5 µM | hit rate 0.89% among 190,000 | AID 862, 2007;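 active = inhibition above the mean inhibition across all screened compounds plus 3 SD, cut at about 44% in these data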
STAT3 act: IL-6 driven STAT3 reporter potentiators, primary screen, U3A cells, luciferase, luminescence, MLSCN library; activation (% of control), % at 5.6 µM; AID 871, 2007; hit rate 0.91% among 190,000; IL-6 STAT3-luciferase reporter; 100% = signal with IL-6 EC80 alone;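 active = activation above the screen-wide mean of compound activation plus 3 SD, cut at about 130% in these data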
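Material: STAT3-luciferase reporter U3A cells; Probe or stimulus: IL-6 (33 ng/mL); Incubation: compound pre-incubation 1 h before IL-6, then 6 h stimulation at 37 °C; Technique: luminescence from STAT3-driven luciferase reporter; Evaluation: % activation versus median of IL-6-stimulated wells; Controls: IL-6-only high control.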
STAT1 blocker: STAT1 signaling inhibitors, primary screen, cell-based, HTS, luciferase reporter; NIH 3T3 STAT1-luciferase reporter, IFN-gamma, luminescence; inhibition, % at 5.5 µM; hit rate 0.35% among 200,000;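 active = inhibition above a set limit, the mean inhibition across all tested compounds plus 3 SD, cut at about 34% in these data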
Of the large screens only hits and unclear results are named; the others gave an inactive call.

COCCn1c(C)cc(C(=O)COc2ncnc3ccc(Br)cc23)c1C	none
c1csc(CNc2ncnc3sccc23)c1	STAT3 inh 66 (no result: NF-kB neuron act)
CCN(CC)C(=O)c1[nH]cnc1C(=O)N[C@@H](C)C(=O)OC(C)(C)C	none (no result: STAT3 inh, STAT3 act)
CCOC(=O)C1=C(C(F)(F)F)Nc2ncnn2C1c1ccc(OC)cc1OC (stereo not given)	none
COc1cccc(/C=N\NC(=O)c2ccc(Cn3cc(Br)c([N+](=O)[O-])n3)o2)c1O	none
Cc1nc(-c2ccc(Cl)cc2)sc1C(=O)O	STAT1 act 138
O=c1[nH]ncc(N/N=C\c2ccc(O)cc2O)c1Cl	none
c1csc(-c2cn3ccc4ccccc4c3n2)c1	STAT1 act 143.7, NF-kB neuron act 4.68, STAT3 act 171.2
O=C(NC1=NCCS1)c1ccc(Br)s1	STAT1 act 137.5
O=C(NN=C1CCN(Cc2ccccc2)CC1)C(O)c1ccccc1 (stereo not given)	none
COc1ccc(-c2cc(=Nc3c(C)n(C)n(-c4ccccc4)c3=O)c3ccccc3o2)cc1	STAT1 act 142
CCOc1ccc(CC(=O)C2=C(N3CCOCC3)CC(C)(C)CC2=O)cc1OCC	none
Cc1cc(=O)oc2cc(NC(=O)c3cc([N+](=O)[O-])ccc3N3CCOCC3)ccc12	none
CCNC(=O)COC(=O)c1sccc1C	none
COC(=O)CSc1nc2cc(OC)ccc2cc1C#N	STAT1 act 142, APP 5'UTR act 155, NF-kB neuron act 14
Fc1cccc2sc(Nc3nnc(-c4ccco4)o3)nc12	STAT1 act 132
CC(Sc1nc2ccccc2s1)C(=O)c1c(N)n(C)c(=O)n(C)c1=O (stereo not given)	none
O=C(c1cccc(COc2ccc(Cl)cc2Cl)c1)N1CCN(c2ccccn2)CC1	APP 5'UTR act 173
CC(C)=CC(=O)Nc1nnc(C)s1	none
O=C(CCCC(=O)N/N=C\c1ccccn1)N/N=C\c1ccccn1	none
CCN(CC)S(=O)(=O)c1ccc(N=N/C(C(C)=O)=C(/C)O)cc1	none
COC(=O)c1c(-c2ccc3ccccc3c2)csc1NC(=O)Cc1ccc(OC)c(OC)c1	none
Nc1ccc2nc(-c3ccc(Cl)cc3)[nH]c2c1	NF-kB neuron act 8.5 (no result: STAT1 act, STAT3 inh, STAT3 act, STAT1 blocker)
CC(=O)Nc1ccc2ccccc2c1	none
COc1cc(NC(=O)COc2ccccc2[N+](=O)[O-])ccc1NC(=O)c1cccs1	STAT1 act 141.2
COc1cc(OC)c(C(=O)CCCN2CCCC2)c(OC)c1	none
CCOC(=S)SCC(=O)Nc1nc(-c2ccc(Br)cc2)cs1	NF-kB neuron act 4.6
CCOc1ccc2nc(NC(=O)C3CCCO3)sc2c1 (stereo not given)	STAT1 act 140, APP 5'UTR act 158, NF-kB neuron act 4.7
CCC(C)NC(=O)CSc1nnc(-c2cc(-c3cccs3)nc3ccccc23)o1 (stereo not given)	none
Cc1ccc2c(c1)NC(=O)c1cccnc1N2	STAT1 act 139.3
N#C/C(=C\c1cccs1)C(=O)NCc1ccccc1	none
c1ccc(-c2cc(N3CCCCC3)ncn2)cc1	none
Oc1oc(-c2ccccc2)nc1C=Nc1ccccc1	STAT1 act 132
CCOc1ccc(NC(=O)N2CCC(c3ccc(C)cc3)C2)cc1 (stereo not given)	none
N/C(=N\OC(=O)c1cccc2ccccc12)c1cccc([N+](=O)[O-])c1	none
COc1ccccc1C(=O)NNC(=O)c1cccc(F)c1	STAT1 act 146
Cc1ccc(/C=N/Nc2cccc3cccnc23)c(O)c1	NF-kB neuron act 7.5
Cc1cccc[n+]1CC(=O)N1c2ccccc2Sc2ccccc21	none
Cc1cccc(NC2SC(=O)N(c3ccccc3)C2=O)c1 (stereo not given)	NF-kB neuron act 3.5
Brc1ccc(-c2csc(/N=C/N3CCCC3)n2)cc1	STAT1 act 132
CSCCC(NC(=O)OC(C)(C)C)C(=O)Oc1ccc2c(=O)c(-c3ccc4c(c3)OCCO4)coc2c1 (stereo not given)	STAT1 act 129.1, APP 5'UTR act 172.6
O=c1cc(-c2ccccc2)[nH]c2ccccc12	none
COc1ccc(CCC(=O)OCC(=O)c2ccc(C)cc2)cc1	none

Screening data deposited in PubChem BioAssay by several laboratories.
